Data published in PMC2652250 (Biochemistry, 2008).
“And” between values parts separate entries of the source, which are not always exact repeats. Equal entries are not always repeated. Each block holds one molecule with its values, some of them ahead of it.

Legend:
[1] = molecular target: cNTnC(C35S/C84S)·Ca^2+·cTnI144−163 (Homo sapiens, UniProt P19429+P63316, C35S/C84S); type: binding; conditions: for chemical shift changes on titration (in words): 100 mM stock added to the NMR sample; for drug-induced backbone amide chemical shift changes: 1.0 mM cNTnC(C35S/C84S), […] cTnI144−163, Figure 6; for Kd: global fit of HSQC chemical shift changes, pH 6.7, 30 °C
Sequence of cNTnC(C35S/C84S)·Ca^2+·cTnI144−163 (P19429 145-164, other chains not shown): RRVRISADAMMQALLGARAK

[2] = molecular target: cNTnC(C35S/C84S)·Ca^2+·cTnI147−163 (Homo sapiens, UniProt P19429+P63316, C35S/C84S); type: binding; conditions: for chemical shift changes on titration (in words): 100 mM stock added to the NMR sample
[3] = molecular target: cTnC·3Ca^2+·cTnI34−71·cTnI128−163; conditions: cited from earlier work
[4] = Solubility and precipitation in aqueous solution / NMR samples during titration
cTnI144−163 = cTnI144−163 (Homo sapiens, UniProt P19429); experiment: 1D 1H NMR titration of levosimendan into free cTnI144−163 peptide; type: binding; conditions: data not shown
[5] = molecular target: cTnC·3Ca^2+·cTnI32−79·cTnI128−180; conditions: cited from earlier work
skinned muscle fibers = conditions: cited from earlier work
perfused hearts = conditions: cited from earlier work
cTnI147−163 = cTnI147−163 (Homo sapiens, UniProt P19429); experiment: 1D 1H NMR titration of levosimendan into free cTnI147−163 peptide; type: binding; conditions: data not shown
How it was run: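 Test compound stocks were made fresh in DMSO-d6 for every titration and shielded from light; concentrations were determined gravimetrically. […] 1D 1H spectra were recorded at 500 MHz.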

[6] = molecular target: sTnC·4Ca^2+·sTnI1−182·sTnT156−262; conditions: cited from earlier work
cNTnC(C35S/C84S)·Ca^2+ = cNTnC(C35S/C84S)·Ca^2+ (Homo sapiens, UniProt P63316, C35S/C84S); experiment: 2D 1H-15N HSQC NMR titration of cNTnC; type: binding
cNTnC(WT)·Ca^2+ = conditions: WT isoform; cited from earlier work

Molecule: NCCCCCCNS(=O)(=O)c1cccc2c(Cl)cccc12 [W7, N-(6-aminohexyl)-5-chloro-1-naphthalenesulfonamide]
- Kd [3]: ~500 µM

Molecule: O=C1CCC(c2ccc(-n3ccnc3)cc2)=NN1 [imazodan, 4,5-dihydro-6-[4-(1-imidazol-1-yl)phenyl]-3(2H)-pyridazinone]
- chemical shift changes on titration (in words) [1]: No chemical shift changes were observed
- chemical shift changes on titration (in words) [2]: No chemical shift changes were observed

Molecule: CC1CC(=O)NN=C1c1ccc(Cl)cc1 (stereo not drawn) [CMDP, 6-(4-chlorophenyl)-5-methyl-4,5-dihydro-3(2H)-pyridazinone]
- drug-induced backbone amide chemical shift changes [1]: ≤ 60 Hz

Molecule: CC1CC(=O)NN=C1c1ccc(N)cc1 (stereo not drawn) [AMDP, 6-(4-aminophenyl)-5-methyl-4,5-dihydro-3(2H)-pyridazinone]
- solubility in aqueous solution (in words) [4]: highly soluble in aqueous solution
- drug-induced backbone amide chemical shift changes [1]: ≤ 20 Hz
- Kd [1]: 1500 µM and ~1500 µM
- Kd [2]: 6500 µM

Molecule: CC(C)(C)CC(C)(C)c1ccc(OCCOCCOCCOCCO)cc1 [anapoe, 2-[2-(2-{2-[4-(1,1,3,3-tetramethylbutyl)phenoxy]ethoxy}ethoxy)ethoxy]ethanol]
- Kd [6]: ~640 µM

Molecule: Ac-RISADAMMQALLGARAK-NH2 [cTnI147−163]
- solubility in aqueous solution (in words) [4]: highly soluble in aqueous solution
- stoichiometry of binding (cNTnC(C35S/C84S)·Ca^2+; C35S/C84S isoform): 1/1
- equiv of peptide required to saturate the protein (cNTnC(C35S/C84S)·Ca^2+; solid peptide added, pH 6.7): 3−3.5 equiv
- stoichiometry of binding (cNTnC(WT)·Ca^2+): 1/1

Further lines, with some results ahead:

- chemical shift changes on titration (in words) [1]: No chemical shift changes were observed
- chemical shift changes on titration (in words) [2]: No chemical shift changes were observed
Molecule: COc1ccc(C2=NNC(=O)CC2)cc1 [MPDP, 6-(4-methoxyphenyl)-4,5-dihydro-3(2H)-pyridazinone]

- solubility in aqueous solution (in words) [4]: insoluble in aqueous solution
- chemical shift change of the peptide in the presence of drug (in words) (cTnI144−163): no chemical shift change
- chemical shift change of the peptide in the presence of drug (in words) (cTnI147−163): no chemical shift change
Molecule: C[C@@H]1CC(=O)NN=C1c1ccc(NN=C(C#N)C#N)cc1 [levosimendan, (−)-[4-(1,4,5,6-tetrahydro-4-methyl-6-oxo-3-pyridazinyl)phenyl]hydrozonopropanedinitrile]
- Kd [5]: ≥ 200 µM
- concentration of maximal effect (skinned muscle fibers): 10 µM
- lowest concentration with multiple effects (perfused hearts): 0.3 µM

- drug-induced backbone amide chemical shift changes [1]: ≤ 20 Hz
- Kd [1]: 2650 µM
- Kd [2]: 11000 µM
Molecule: CC1CC(=O)NN=C1c1ccc(-n2ccnc2)cc1 (stereo not drawn) [CI-930, 4,5-dihydro-6-[4-(1-imidazol-1-yl)phenyl]-5-methyl-4,5-dihydro-3(2H)-pyridazinone]
